In test [1] the test system is Candida albicans. The test is described as follows: Antifungal activity against Candida albicans after 30 to 72 hrs by agar culture method. Type of test: functional, organism-based. In short, it runs like this:
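Agar well assay on C. albicans: compounds at a range of concentrations in DMF were loaded into 6 mm wells. Plates were incubated at 30 °C for 30–72 h. Inhibition zones were read in mm against standard drugs.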

Test [2] deals with Streptococcus agalactiae. The test can be described thus: Antibacterial activity against multidrug-resistant Streptococcus agalactiae after 24 hrs by broth microdilution method. The format is functional. In short, it runs like this: (§1)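 MIC was determined in Mueller–Hinton broth.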
For test [3], the system named is Pseudomonas aeruginosa. The test is described as follows: Antibacterial activity against multidrug-resistant Pseudomonas aeruginosa after 24 hrs by broth microdilution method. Type of test: functional. In short, it runs like this: as §1
Test [4] relates to Streptococcus pneumoniae. The test can be described thus: Antibacterial activity against multidrug-resistant Streptococcus pneumoniae after 24 hrs by broth microdilution method. Type of test: functional. A digest of the protocol:
as §1

Test [5] relates to Staphylococcus aureus. The test is described as follows: Antibacterial activity against multidrug-resistant Staphylococcus aureus after 24 hrs by broth microdilution method. The format is functional. In short, it runs like this:
as §1

Test [6] relates to Streptococcus pneumoniae. The test can be described thus: Antibacterial activity against multidrug-resistant Streptococcus pneumoniae after 20 hrs by cylinder and well method. The format is functional. A digest of the protocol: (§2)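 Agar diffusion assay: organisms grown overnight on 2% agar with 5% sheep blood under 10% CO2. Inocula were diluted in Ringer solution, treated in Todd–Hewitt medium and spread on agar plates. Drug spots were applied, with about 5 × 10^3 CFU/spot. Plates were held at 37 °C for 20 h. Inhibition zones were read in mm against standard drugs and vehicle.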

Test [7] deals with Escherichia coli. The test can be described thus: Antibacterial activity against multidrug-resistant Escherichia coli broth after 24 hrs by broth microdilution method. Type of test: functional. In short, it runs like this:
as §1

Test [8] deals with Streptococcus agalactiae. The test can be described thus: Antibacterial activity against multidrug-resistant Streptococcus agalactiae after 20 hrs by cylinder and well method. Type of test: functional. A digest of the protocol:
as §2

Test [9] concerns Staphylococcus aureus. The test can be described thus: Antibacterial activity against multidrug-resistant Staphylococcus aureus after 20 hrs by cylinder and well method. Type of test: functional. A digest of the protocol:
as §2

Test [10] concerns Streptococcus pyogenes. The test is described as follows: Antibacterial activity against multidrug-resistant Streptococcus pyogenes after 24 hrs by broth microdilution method. The format is functional. In short, it runs like this: as §1
Test [11] relates to Salmonella enterica subsp. enterica. The test is described as follows: Antibacterial activity against multidrug-resistant Salmonella typhi after 20 hrs by cylinder and well method. The format is functional, Salmonella enterica subsp. enterica serovar Typhi. A digest of the protocol:
as §2

The subject of test [12] is Escherichia coli. The test can be described thus: Antibacterial activity against multidrug-resistant Escherichia coli after 20 hrs by cylinder and well method. The format is functional. A digest of the protocol: as §2
The subject of test [13] is Salmonella enterica subsp. enterica. The test can be described thus: Antibacterial activity against multidrug-resistant Salmonella typhi after 24 hrs by broth microdilution method. The format is functional, Salmonella enterica subsp. enterica serovar Typhi. A digest of the protocol: as §1
The subject of test [14] is Streptococcus pyogenes. The test is described as follows: Antibacterial activity against multidrug-resistant Streptococcus pyogenes after 20 hrs by cylinder and well method. The format is functional. A digest of the protocol:
as §2

Test [15] has as its system Pseudomonas aeruginosa. The test can be described thus: Antibacterial activity against multidrug-resistant Pseudomonas aeruginosa after 20 hrs by cylinder and well method. Type of test: functional. In short, it runs like this: as §2

Values after ≈ are worked out from the molar mass of the structure shown. Active and inactive are the calls of the source. The calls are words filed in the database; no cut-off is given here.

On to `O=C(Cn1c2ccccc2c2nc3ccccc3nc21)N1N=C(c2cc3ccccc3o2)CC1c1ccccc1O` (stereo not drawn), for which, in test [1], the result was inactive. Further, the minimal inhibitory concentration (MIC) is 22 mg/L (≈ 40.9 µM) in [2]; 3.5 mg/L (≈ 6.51 µM) in test [3]; 9.5 mg/L (≈ 17.7 µM) in test [4]; 6 mg/L (≈ 11.2 µM) in test [5]; 1 mg/L (≈ 1.86 µM) in test [7]; 26 mg/L (≈ 48.4 µM) in test [10]. The molecule further returned an MIC in [13] of 8.5 mg/L (≈ 15.8 µM). Besides, the “inhibition zone (IZ)” value in test [6] is given as 12 mm; in test [8], 11 mm; in test [9], 13 mm; in [11] it was 13 mm; in test [12] it was 18 mm; in test [14], 10 mm. The “inhibition zone (IZ)” value in test [15] stood at 15 mm.
As to `COc1ccccc1C1CC(c2cc3ccccc3o2)=NN1C(=O)Cn1c2ccccc2c2nc3ccccc3nc21` (stereo not drawn), in [1], the outcome was inactive. The MIC in [2] came out at 25 mg/L (≈ 45.3 µM); in test [3], 14.5 mg/L (≈ 26.3 µM); in [4], 11.5 mg/L (≈ 20.8 µM); in [5], 7.5 mg/L (≈ 13.6 µM); in test [7] it was 16.5 mg/L (≈ 29.9 µM); in test [10], 22.5 mg/L (≈ 40.8 µM). Moreover, the minimum inhibitory concentration (MIC) in test [13] came out at 15.5 mg/L (≈ 28.1 µM). In addition, the “inhibition zone (IZ)” value turned out to be 10 mm in [6]; 9 mm in test [8]; 11 mm in test [9]; 7 mm in test [11]; 9 mm in test [12]; 15 mm in test [14]. In addition, the “inhibition zone (IZ)” value in test [15] came to 12 mm.
For `COc1ccc(C2CC(c3cc4ccccc4o3)=NN2C(=O)Cn2c3ccccc3c3nc4ccccc4nc32)cc1` (stereo not drawn), in test [1], the result was inactive. The minimal inhibitory concentration (MIC) in test [2] was determined as 19 mg/L (≈ 34.4 µM); in test [3], 12.5 mg/L (≈ 22.7 µM); in [4], 4.5 mg/L (≈ 8.16 µM); in test [5], 8 mg/L (≈ 14.5 µM); in test [7], 5 mg/L (≈ 9.06 µM); in [10], 23.5 mg/L (≈ 42.6 µM). This molecule came in with a minimal inhibitory concentration (MIC) in [13] of 12 mg/L (≈ 21.8 µM). Also, the “inhibition zone (IZ)” value stood at 16 mm in test [6]; 14 mm in test [8]; 12 mm in [9]; 11 mm in [11]; 17 mm in test [12]; 14 mm in test [14]. Besides, the “inhibition zone (IZ)” value in [15] is 13 mm.
Consider `CN(C)c1ccc(C2CC(c3cc4ccccc4o3)=NN2C(=O)Cn2c3ccccc3c3nc4ccccc4nc32)cc1` (stereo not drawn), for which the outcome in test [1] was inactive. For the same molecule, the MIC was 36.5 mg/L (≈ 64.6 µM) in test [2]; 14 mg/L (≈ 24.8 µM) in [3]; 9 mg/L (≈ 15.9 µM) in [4]; 7 mg/L (≈ 12.4 µM) in test [5]; 13.5 mg/L (≈ 23.9 µM) in test [7]; 25.5 mg/L (≈ 45.2 µM) in test [10]. Also, it took 9.5 mg/L (≈ 16.8 µM) to inhibit growth in test [13] (MIC). Further, the “inhibition zone (IZ)” value in test [6] amounted to 13 mm; in test [8], 7 mm; in [9], 14 mm; in [11] it was 10 mm; in [12] it was 10 mm; in test [14] it was 9 mm. The “inhibition zone (IZ)” value in test [15] is on record as 11 mm.
As to `O=C(Cn1c2ccccc2c2nc3ccccc3nc21)N1N=C(c2cc3ccccc3o2)CC1c1cccc([N+](=O)[O-])c1` (stereo not drawn), in [1], the result was inactive. The minimal inhibitory concentration (MIC) came to 26 mg/L (≈ 45.9 µM) in test [2]; 5.5 mg/L (≈ 9.71 µM) in test [3]; 8 mg/L (≈ 14.1 µM) in test [4]; 12.5 mg/L (≈ 22.1 µM) in [5]; 10.5 mg/L (≈ 18.5 µM) in test [7]; 28 mg/L (≈ 49.4 µM) in test [10]. This molecule gave an MIC in test [13] of 13 mg/L (≈ 22.9 µM). The “inhibition zone (IZ)” value in [6] was found to be 14 mm; in [8] it was 12 mm; in test [9], 9 mm; in test [11], 10 mm; in test [12], 13 mm; in [14] it was 12 mm. In test [15], the “inhibition zone (IZ)” value is 16 mm.
`O=C(Cn1c2ccccc2c2nc3ccccc3nc21)N1N=C(c2cc3ccccc3o2)CC1c1ccc(Cl)cc1` (stereo not drawn): in [1], the result was inactive. Moreover, the minimal inhibitory concentration (MIC) in test [2] came out at 28 mg/L (≈ 50.4 µM); in test [3], 16.5 mg/L (≈ 29.7 µM); in [4] it was 5.5 mg/L (≈ 9.89 µM); in [5], 16.5 mg/L (≈ 29.7 µM); in [7], 22.5 mg/L (≈ 40.5 µM); in test [10] it was 22 mg/L (≈ 39.6 µM). The molecule further returned a minimum inhibitory concentration (MIC) in [13] of 16 mg/L (≈ 28.8 µM). Further, the “inhibition zone (IZ)” value in test [6] is given as 15 mm; in test [8] it was 10 mm; in [9], 8 mm; in test [11] it was 10 mm; in test [12] it was 7 mm; in [14], 14 mm. The “inhibition zone (IZ)” value in test [15] is on record as 10 mm.
In the case of `O=C(O)c1ccccc1C1CC(c2cc3ccccc3o2)=NN1C(=O)Cn1c2ccccc2c2nc3ccccc3nc21` (stereo not drawn), in test [1], the result was inactive. Also, the MIC in [2] is 24 mg/L (≈ 42.4 µM); in test [3], 6.5 mg/L (≈ 11.5 µM); in test [4], 10.5 mg/L (≈ 18.6 µM); in test [5] it was 8.5 mg/L (≈ 15 µM); in test [7] it was 13 mg/L (≈ 23 µM); in test [10], 30.5 mg/L (≈ 53.9 µM). This molecule displayed a minimum inhibitory concentration (MIC) in [13] of 15 mg/L (≈ 26.5 µM). Moreover, the “inhibition zone (IZ)” value in [6] came out at 12 mm; in test [8], 10 mm; in test [9], 12 mm; in test [11], 8 mm; in test [12], 11 mm; in test [14] it was 10 mm. For the same molecule, in test [15], the “inhibition zone (IZ)” value came to 14 mm.
`O=C(Cn1c2ccccc2c2nc3ccccc3nc21)N1N=C(c2cc3ccccc3o2)CC1c1ccccc1[N+](=O)[O-]` (stereo not drawn): in [1], the outcome was inactive. Moreover, the minimal inhibitory concentration (MIC) in test [2] came out at 22 mg/L (≈ 38.8 µM); in test [3] it was 10.5 mg/L (≈ 18.5 µM); in [4], 8.5 mg/L (≈ 15 µM); in test [5], 9.5 mg/L (≈ 16.8 µM); in test [7], 5.5 mg/L (≈ 9.71 µM); in test [10], 24 mg/L (≈ 42.4 µM). Also, the minimal inhibitory concentration (MIC) in test [13] is 14.5 mg/L (≈ 25.6 µM). The “inhibition zone (IZ)” value was found to be 13 mm in test [6]; 12 mm in test [8]; 12 mm in test [9]; 10 mm in test [11]; 16 mm in test [12]; 10 mm in test [14]. Moreover, in [15], the “inhibition zone (IZ)” value is 12 mm.
As to `CCn1cc(C(=O)O)c(=O)c2cc(F)c(N3CCNCC3)cc21` [NORFLOXACIN], the minimum inhibitory concentration (MIC) was found to be 22 mg/L (≈ 68.9 µM) in [2]; 1.8 mg/L (≈ 5.64 µM) in [3]; 0.12 mg/L (≈ 0.376 µM) in test [4]; 1.5 mg/L (≈ 4.7 µM) in test [5]; 1.3 mg/L (≈ 4.07 µM) in test [7]; 2.6 mg/L (≈ 8.14 µM) in [10]. In addition, inhibition of growth in [13] (MIC) required 20.2 mg/L (≈ 63.3 µM). Moreover, the “inhibition zone (IZ)” value is listed as 22 mm in test [6]; 32 mm in [8]; 28 mm in test [9]; 24 mm in [11]; 20 mm in test [12]; 30 mm in test [14]. For the same molecule, the “inhibition zone (IZ)” value in test [15] amounted to 28 mm.
With `C[C@@H]1CN(c2c(F)c(N)c3c(=O)c(C(=O)O)cn(C4CC4)c3c2F)C[C@H](C)N1` [SPARFLOXACIN], the MIC stood at 12 mg/L (≈ 30.6 µM) in test [2]; 4.6 mg/L (≈ 11.7 µM) in test [3]; 0.04 mg/L (≈ 0.102 µM) in test [4]; 0.25 mg/L (≈ 0.637 µM) in test [5]; 0.26 mg/L (≈ 0.663 µM) in test [7]; 15 mg/L (≈ 38.2 µM) in test [10]. The molecule further returned a minimal inhibitory concentration (MIC) in [13] of 0.5 mg/L (≈ 1.27 µM). In addition, the “inhibition zone (IZ)” value amounted to 34 mm in [6]; 38 mm in test [8]; 36 mm in [9]; 34 mm in [11]; 30 mm in [12]; 38 mm in test [14]. For the same molecule, in test [15], the “inhibition zone (IZ)” value is 33 mm.

For the origin of these results see ChEMBL document CHEMBL1153606, “Microwave assisted synthesis of new indophenazine 1,3,5-trisubstruted pyrazoline derivatives of benzofuran and their antimicrobial activity” (2009).
